Reference: article PMC10655119 (Journal of the American Chemical Society, 2023)

Columns and labels:
Assay type in all cases: cell-based
[1] = test system: HeLa cells; assay: Protein-CPP; conditions: 1 h; for Delivery of I into the cytosol with CPP-additive at 2.5 μM: I 5 μM + CPP-additive 2.5 μM, serum-free
[2] = test system: HeLa cells; assay: Time-lapse fluorescence microscopy of Cy5-labeled CPP-additives; conditions: for Time until nucleolar mCherry signals are observed: serum-free, images at 60 s intervals
Outline: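 HeLa cells given Cy5-labeled R10 peptide additives (1 μM), with or without the hydrophobic motif, in serum-free FluoroBrite DMEM. Confocal imaging at 5 and 10 min, with line-scan profiles of Cy5 distribution. For cotreatment, NLS-mCherry-R10 cargo (5 μM) and additive were added after 60 s of baseline imaging. Frames taken every 60 s for 15 min to track nucleolar mCherry.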

[3] = test system: HeLa cells; assay: Mitochondrial dehydrogenase; conditions: 1 h, serum-free FluoroBrite DMEM
Outline: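 HeLa cells exposed 1 h to CPP-additive (2.5, 5 or 10 μM) in serum-free FluoroBrite DMEM, then viability read by WST-1 reduction to formazan by mitochondrial dehydrogenase. For prolonged exposure, cells coincubated 1 h with NLS-mCherry-R10 cargo plus additive, supernatant replaced with fresh culture medium, and WST-1 read after 24 h.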

[4] = test system: HeLa cells; assay: Lactate dehydrogenase; conditions: 1 h
Outline: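 HeLa cells exposed to CPP-additives at 2.5, 5 or 10 μM for 1 h in serum-free FluoroBrite DMEM. Membrane integrity judged by lactate dehydrogenase released into the medium. Mean ± SE of three biological replicates.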

[5] = HeLa, 2.5, 5 or 10 μM CPP-additive, three biological replicates
[6] = HeLa, 2.5, 5 or 10 μM CPP-additive

O=C(O)CCCc1ccc2ccc3cccc4ccc1c2c34 [PyB, pyrenebutyrate, reference compound]
Uptake of I at lowered I concentration with PyB ([1]; PyB 50 μM 5 min, then I 5 μM): loss of enhanced uptake of I
Uptake of I after pretreatment with PyB at 10 μM and lower ([1]; PyB 10 and 5 μM 5 min, then I): only endosomal uptake

TNB-Cy5-R10 [compound 22]
Line-scan profile of Cy5 fluorescence after 10 min ([2]; 1 μM peptide alone): mainly observed within the interior of cells
Localisation of Cy5-labeled CPP-additive over time ([2]; 1 μM peptide alone, serum-free FluoroBrite DMEM, 37 °C, time-lapse): quickly enters the cytosol
Time until nucleolar mCherry signals are observed ([2]; I 5 μM + Cy5-additive 1 μM): 15 min

TNB-Cy5-R10-ILFF [compound 23]
Line-scan profile of Cy5 fluorescence after 10 min ([2]; 1 μM peptide alone): remained concentrated around the cell periphery
Time until cell-surface-associated additive is internalized into endosomes ([2]; 23 1 μM 5 min at 37 °C, washed, time-lapse 30 min): 30 min
Cell membrane accumulation of additive in the presence of I ([2]; I 5 μM + Cy5-additive 1 μM): persisted even after 10 min
Time until nucleolar mCherry signals are observed ([2]; I 5 μM + Cy5-additive 1 μM): 3 min

TNB-R10-FWF [compound 3]
Cytotoxicity (WST1 assay) ([3]; HeLa, 5 μM CPP-additive): no cytotoxicity
LDH release (membrane integrity) ([4]; HeLa, 5 μM CPP-additive): significantly released

TNB-R10-ILIL [compound 4]
Cytotoxicity (WST1 assay) [3, 5]: no cytotoxic effect
LDH release (membrane integrity) [4, 6]: no LDH release

TNB-R10-ILLL [compound 5]
Cytotoxicity (WST1 assay) [3, 5]: no cytotoxic effect
LDH release (membrane integrity) [4, 6]: no LDH release

TNB-R10-Nal2 [compound 7]
Delivery of I into the cytosol with CPP-additive at 2.5 μM [1]: successful delivery

TNB-R10-Nal [compound 6]
Delivery of I into the cytosol with CPP-additive at 2.5 μM [1]: successful delivery

alk-Cy5-R10-ILFF [alkylated analogue]
Membrane interaction and facilitation of protein-CPP uptake ([2]; alk-Cy5-R10-ILFF 1 μM alone or with I 5 μM, 10 min): incapable of both interacting with the cell membrane and facilitating the uptake of protein-CPPs
